From PubChem BioAssay
The list is not random: actives were taken first. Their share in the collection is about 3.1%.
ABHD5 PLIN5 PPI: blocks binding of human ABHD5 to perilipin-5 | Split G. princeps luciferase complementation, luminescence, 4 h | inhibition, % at 4 µM | 360,000 tested, 0.78% active | AID 602281;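 active means inhibition above the mean inhibition across every tested compound plus 3 SD, cut at about 22% in these data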;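 further: 0% = DMSO only wells and the 100% control is not disclosed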
LEDGF integ inh: blocks HIV-1 LEDGF/p75-dependent DNA integration; TR-FRET IN-LEDGF/p75 DNA integration, Eu/Cy5; inhibition, % at 3.7 µM; 370,000 tested, 0.64% active;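 active means inhibition above the screen-wide mean plus 3 SD, cut at about 13% in these data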;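 further: signal is the Cy5 over europium emission ratio at 671 and 618 nm; 0% = plate median of compound wells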
PRMT1 inh: inhibitors of human PRMT1; inhibition, % at 2.79 µM; 370,000 tested, 1.3% active; recombinant PRMT1, activity-based probe fluorescence polarization;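 active means inhibition above about 21% made by adding two undisclosed values, limit read from the data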
MBD2 DNA inh: inhibitors of human MBD2 binding to methylated oligonucleotide; Q9UBB5; TR-FRET; inhibition, % at 4.4 µM; 370,000 tested, 0.31% active; in the data active means inhibition above about 13%
Target sequence (Q9UBB5 whole entry, looked up): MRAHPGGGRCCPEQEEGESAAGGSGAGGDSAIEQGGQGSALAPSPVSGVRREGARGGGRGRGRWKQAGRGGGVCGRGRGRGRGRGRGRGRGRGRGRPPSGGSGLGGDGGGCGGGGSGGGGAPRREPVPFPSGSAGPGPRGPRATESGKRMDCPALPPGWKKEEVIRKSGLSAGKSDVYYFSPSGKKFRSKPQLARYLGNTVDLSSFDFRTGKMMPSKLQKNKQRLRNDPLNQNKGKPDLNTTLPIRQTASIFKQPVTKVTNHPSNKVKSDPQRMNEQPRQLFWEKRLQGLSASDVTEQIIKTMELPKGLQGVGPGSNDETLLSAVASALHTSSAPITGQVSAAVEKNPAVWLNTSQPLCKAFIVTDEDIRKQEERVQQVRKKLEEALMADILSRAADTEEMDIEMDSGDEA
RBBP9 inhibitor: blocks human serine hydrolase RBBP9; O75884; 220,000 tested, 0.2% active; AID 1515; recombinant RBBP9, FP-Rh probe fluorescence polarization; inhibition, % at 7.94 µM;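 active means inhibition above the campaign mean of all tested compounds plus 3 SD, cut at about 14% in these data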;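 further: plate controls were DMSO wells with RBBP9 for no effect and wells lacking RBBP9 protein for full effect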
Target sequence (O75884 whole entry, looked up): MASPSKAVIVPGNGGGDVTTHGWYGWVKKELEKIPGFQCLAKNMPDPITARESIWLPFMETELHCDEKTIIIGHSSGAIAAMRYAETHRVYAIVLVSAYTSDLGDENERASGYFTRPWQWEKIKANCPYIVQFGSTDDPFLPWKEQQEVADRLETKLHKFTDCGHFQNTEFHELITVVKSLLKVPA
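Test system – recombinant human RBBP9 · Input – RBBP9 2.5 µM in dispensing solution, pre-mixing · Medium – Tris buffer pH 8.0, NaCl, Pluronic · Schedule – preincubation 30 min plus labeling 45 min at 25 °C · Measured by – fluorescence polarization · Measure – % inhibition · Controls – DMSO and no-protein wells · Replicates – one well per compound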
UHRF1 binding: blocks human UHRF1 binding to methylated DNA; Q96T88; AID 687016; UHRF1 binding to methylated oligo, TR-FRET; 370,000 tested, 0.75% active; inhibition, % at 4.4 µM; in the data active means inhibition above about 21%;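 further: UHRF1 SRA domain binding a hemimethylated CpG hairpin DNA probe; 0% = median of test compound wells and 100% = reference inhibitor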
PRMT1 inh conf: PRMT1 (human) inhibition, FP confirmation; 3,300 tested, 42% active; shares compounds with PRMT1 inh; recombinant His-PRMT1, activity-based probe fluorescence polarization; inhibition, % at 2.79 µM;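 active means mean inhibition across replicates above the hit cutoff derived for the earlier primary screen, cut at about 22% in these data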
Numbers without * were called inactive; . = no result given.

SMILES	ABHD5 PLIN5 PPI	LEDGF integ inh	PRMT1 inh	MBD2 DNA inh	RBBP9 inhibitor	UHRF1 binding	PRMT1 inh conf
CC(=O)NC1C(=O)N=C(SCC(=O)NC(C)c2ccccc2)NC1=O (stereo not drawn)	-8	0	31*	-2	-3	-1	15
COC(=O)[C@H](CC(C)C)N(CCc1cn(Cc2ccccc2)nn1)S(=O)(=O)c1ccccc1Br	.	1	2	3	.	-1	.
Clc1ccc(-c2ccn[nH]2)cc1	0	2	-1	4	-3	-1	.
CN(NC(=O)/C=C/C(=O)O)c1ncc(C(F)(F)F)cc1Cl	-4	0	35*	1	2	11	6
O=C(Nc1cccc(C(=O)O)c1)/C(=C\c1ccco1)NC(=O)c1ccccc1Cl	6	4	30*	-2	.	5	5
NS(=O)(=O)c1ccc(OCCCN2CCC(C(O)(c3ccccc3)c3ccccc3)CC2)cc1	.	0	-1	4	.	2	.
Cc1n[nH]c(C)c1N1C(=O)c2cccc3c(N4CCCCCC4)ccc(c23)C1=O	-2	0	100*	-7	2	-14	88*
Cc1cccc(NC(=S)NCC23C=CC(O2)C2C(=O)N(c4ccc(Cl)cc4)C(=O)C23)c1 (stereo not drawn)	17	4	78*	1	-8	4	31*
Cc1cc(C)c(C(=O)COc2cccnc2[N+](=O)[O-])cc1C	-3	1	38*	0	7	-8	51*
O=C(O)C(Cc1ccccc1)N1C(=O)/C(=C/c2cccnc2)SC1=S (stereo not drawn)	-7	-5	26*	-4	3	4	4
Cc1ccc2oc(-c3ccccc3)nc2c1	-5	0	3	-5	-5	-2	.
CC(C)(C)OC(=O)N1CCC2CCN(CCc3ccccc3)CC21 (stereo not drawn)	.	1	-5	4	.	0	.
COc1ccc(OC)c(NC2c3ncccc3C(=O)N2Cc2ccco2)c1 (stereo not drawn)	1	-1	8	9	1	5	.
CCN(CC)S(=O)(=O)c1ccc(C(=O)NCc2n[nH]c(=S)n2-c2ccc(Cl)c(Cl)c2)cc1	-13	1	28*	-6	-9	-3	2
COc1cc(NC(=O)Cn2c(=O)n(CC3CCCO3)c(=O)c3ccccc32)cc(OC)c1 (stereo not drawn)	-4	-1	-3	8	-3	1	.
COc1ccccc1NC(=O)CSc1sc2c(O)cc(=O)[nH]c2c1C#N	-4	2	27*	5	.	15	16
C=C[C@]1(C)C=C2CC[C@H]3[C@@](C)(CCC[C@@]3(C)C(=O)O)[C@@H]2CC1	1	.	.	.	.	.	.
O=C(NCc1ccc(Cl)cc1)c1ccc(Cn2cc(C(F)(F)F)ccc2=O)cc1	-15	-1	72*	0	-7	-7	64*
O=C(Nc1ccc(Cl)cc1)C(Cl)C(=O)c1ccccc1 (stereo not drawn)	16	2	77*	-1	.	2	78*
CCOC(=O)c1ccc(N=c2ssnc2Cl)cc1	-16	2	78*	-1	-7	-3	89*
O=C(O)CNC(=O)CC1S/C(=N/N=C2\CSC(=O)N2)NC1=O (stereo not drawn)	-21	1	38*	-2	-10	-3	22*
COCCCNCCCCOc1ccc(OCc2ccccc2)cc1	6	1	-2	1	-8	4	.
Fc1ccc(N=c2ssnc2Cl)c(F)c1	-3	0	44*	0	-7	0	41*
CCN1CCc2nc(N)sc2C1	-1	-3	45*	-1	-2	-1	22*
CCSc1nnc(NC(=O)CSc2sc3c(O)cc(=O)[nH]c3c2C#N)s1	3	-1	27*	11	.	32*	10
SMILES	ABHD5 PLIN5 PPI	LEDGF integ inh	PRMT1 inh	MBD2 DNA inh	RBBP9 inhibitor	UHRF1 binding	PRMT1 inh conf
CCc1c(O)nc(SCC(=O)Nc2nc3ccccc3s2)n(-c2ccccc2)c1=O	4	2	38*	0	-2	-1	42*
COc1cccc(C(=O)NC2C(=O)N3C(C(=O)O)=C(COC(C)=O)CSC23)c1 (stereo not drawn)	20	2	29*	10	.	-2	34*
CC(=O)N1CCN(c2ccc(N3CCN(C(C)=O)[C@@H](C)C3)c(C)c2)[C@@H](C)C1	.	1	-1	-2	.	-4	.
CCOC(=O)Cc1csc(SCn2nnc3ccccc3c2=O)n1	-2	-9	-2	-2	-2	-2	.
Cc1nc2sc(C(c3ccc(Cl)cc3)N3CCN(C(=O)c4ccco4)CC3)c(O)n2n1 (stereo not drawn)	0	0	-3	-2	-3	-3	.
Cc1cc(C(=O)CSc2nnc(-c3cccnc3)n2-c2ccccc2F)c(C)n1CC1CCCO1 (stereo not drawn)	3	2	27*	2	6	4	8
O=C1/C(=C\c2cccc(O)c2O)SC(=S)N1Cc1ccccc1	-10	-1	94*	-3	.	1	14
Cc1ccnc(SCC(=O)c2ccc([N+](=O)[O-])cc2)n1	-1	-2	3	5	-5	8	.
COc1ccc(C(=O)OCC(=O)c2ccc(C3CCCCC3)cc2)cc1	-4	1	0	4	-6	1	.
COC(=O)[C@]12C[C@H](CC(=O)NCCCN3CCCC3=O)C(=O)N(Cc3cccc4ccccc34)C1=C[C@H](C(C)(C)C)O[C@@H]2C	.	-2	8	-1	.	1	.
NC(=O)C1(N2CCCCC2)CCN(C2CC(=O)N(CCc3ccccc3)C2=O)CC1 (stereo not drawn)	-8	0	44*	7	0	2	-4
COc1ccc(-c2coc3c(C)c4oc(=O)c(CC(=O)O)c(C)c4cc23)cc1	-5	-5	2	2	.	3	.
CCOC(=O)c1c(C)nsc1NCc1ccccc1	-1	-3	28*	1	.	3	2
CCOC(=O)Cc1csc(-n2sc3ccccc3c2=O)n1	19	2	88*	-5	-14	3	89*
CCCCCCn1c(-c2cccs2)n[nH]c1=S	-16	-1	41*	2	-7	15	5
CC(C)OC(=O)c1cc2c(ccn2C)n1CC(=O)N(Cc1ccccc1)c1ccc(F)cc1	-13	-8	25*	0	-12	0	5
Cc1ccc(OCCC(=O)OCC(=O)Nc2ccc3c(c2)OCCO3)cc1	2	-7	32*	0	.	4	9
COc1ccc(C2CC(c3c(O)cc(C)oc3=O)=NCCS2)c(OC)c1 (stereo not drawn)	-13	.	.	.	-7	.	.
O=C(CN1C(=O)c2ccccc2S1(=O)=O)c1ccc(O)c(O)c1	-2	-8	4	2	-3	2	.
Cc1nc(CNS(=O)(=O)c2cccc(F)c2)cs1	0	1	0	-3	-10	2	.
